NPY Y1 blocker = NPY-Y1 receptor antagonists, primary screen, cell-based. HEK293-CNG Y1 cells, membrane potential fluorescence; NPY at EC95, then isoproterenol. 1% of 200,000 active. inhibition, % at 3.6 µM. AID 1040, 2008;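 active = inhibition above the campaign mean inhibition of all tested compounds plus 3 SD, cut at about 20% in these data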
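Material: HEK293 Y1/CNG channel cell line; also added: NPY (25 nM), isoproterenol (1 µM), Ro 20-1724 (25 µM); doses: one concentration, 3.6 µM, in 0.4% DMSO; schedule: compound incubation 1 h at room temperature, readout 45 min post-stimulation; technique: membrane potential fluorescence; measure: fluorescence ratio normalized to % inhibition between controls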
NPY-Y1 PAM-ag = NPY-Y1 receptor potentiators or agonists, primary screen, cell-based; Neuropeptide Y receptor type 1 (Homo sapiens), P25929; NPY-Y1 expressing cells, potentiator/agonist activation; activation, % at 3.6 µM; 0.37% of 220,000 active; AID 1304, 2008; in the data active = activation above about 33%, passing the limit was not always enough;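 note: cells stimulated with NPY at EC10 then isoproterenol at EC100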
NPY Y2 blocker = NPY-Y2 receptor antagonists, primary screen, cell-based | 0.99% of 140,000 active | AID 793, 2007 | NPY-Y2 expressing cells, antagonist mode | inhibition, % at 2.7 µM
S1P4 ag = S1P4 receptor agonists, primary screen, cell-based; S1P4-expressing cell line, agonist reporter assay; activation, % at 4.98 µM; 0.35% of 220,000 active; in the data active = activation above about 11%
Target sequence (O95977 whole entry, looked up): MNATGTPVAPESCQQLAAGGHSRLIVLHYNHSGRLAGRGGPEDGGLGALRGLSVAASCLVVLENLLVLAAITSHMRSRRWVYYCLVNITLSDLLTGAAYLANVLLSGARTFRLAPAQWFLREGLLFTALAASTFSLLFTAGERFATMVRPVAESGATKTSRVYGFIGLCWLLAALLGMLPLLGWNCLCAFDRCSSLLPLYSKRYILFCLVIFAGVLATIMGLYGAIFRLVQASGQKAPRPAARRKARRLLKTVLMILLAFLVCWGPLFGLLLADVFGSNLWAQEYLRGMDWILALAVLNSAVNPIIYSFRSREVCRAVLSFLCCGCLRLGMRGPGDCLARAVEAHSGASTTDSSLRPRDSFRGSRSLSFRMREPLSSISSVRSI
S1P4 antag = S1P4 receptor antagonists, primary screen, cell-based; Sphingosine 1-phosphate receptor 4 (Homo sapiens), O95977; S1P4-expressing cells, antagonist mode, reporter read-out; inhibition, % at 4.98 µM; 0.26% of 220,000 active; in the data active = inhibition above about 29%
NPY2 pot ag = NPY-Y2 potentiators or agonists, primary screen, cell-based; Neuropeptide Y receptor type 2 (Homo sapiens), P49146; cells expressing NPY-Y2, potentiator/agonist read-out; activation, % at 3.6 µM; 0.45% of 220,000 active; AID 1359, 2008; in the data active = activation above about 27%;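 note: cells stimulated with NPY near EC25 plus isoproterenol at EC100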
NPY-Y1 ant conf = NPY-Y1 receptor antagonists, retest of hits, confirmation, HEK293-CNG cells, membrane potential fluorescence, triplicate | shares compounds with NPY Y1 blocker | cAMP; NPY challenge against isoproterenol-raised cAMP | inhibition, % at 3.6 µM | 21% of 1,200 active; in the data active = inhibition above about 20%
NPY-Y2 antag ct = NPY-Y2 receptor antagonists, selectivity check, confirmation, counter-screen for NPY-Y1 antagonist project, HEK293-CNG cells, membrane potential fluorescence, triplicate; shares compounds with NPY Y1 blocker; antagonism; cells given NPY, then isoproterenol; inhibition, % at 3.6 µM; 28% of 1,200 active; AID 1255, 2008
A number is an active result; - = inactive; . = no result given. Only some compounds are listed: those with a hit (about 2.4% of all), similar ones and a draw of the others. Cut-off read from the data, not from the text of the source, unless noted: active = inhibition above about 17%; inactive = the rest.

SMILES	NPY Y1 blocker	NPY-Y1 PAM-ag	NPY Y2 blocker	S1P4 ag	S1P4 antag	NPY2 pot ag	NPY-Y1 ant conf	NPY-Y2 antag ct
CCN(C(=O)c1ccc(C(C)(C)C)cc1)c1nnc(Cn2nnc3ccccc32)s1	31.1	-	-	-	-	-	40.5	-
C=CCNCC(=O)N1N=C(c2ccc3ccccc3c2)CC1c1ccc(OC)cc1 (centres undefined)	31.6	-	.	-	-	-	32.3	49.7
CCCCCCCCn1c2c(c(=N)c3ccccc31)CCC2	99	-	.	-	-	-	77	74
Cc1cccn2c(CNC3CCCc4ccccc43)c(C(=O)N3CCCCC3)nc12 (centres undefined)	24.1	-	.	-	-	-	-	-
CN1CCc2c(n(CC(O)CNCc3ccccc3)c3ccccc23)C1=O (centres undefined)	22.5	-	.	-	-	-	-	-
COc1ccc(/C=N/Nc2nonc2N)cc1	-	-	-	-	-	-	.	.
COc1ccccc1CN1C(=O)CN(C2CCCCCC2)C(=O)C1c1ccc(F)cc1 (centres undefined)	-	-	-	-	-	-	.	.
CC(C(=O)Nc1c2c(cc3c1CCC3)CCC2)N1CCCC1 (centres undefined)	20.2	-	-	-	-	-	-	-
COc1cc(/C=C/C(=O)OCC(=O)NC2CCS(=O)(=O)C2)ccc1O (centres undefined)	-	-	-	-	-	-	.	.
CCC(C)N1C(=O)CN(C2CCCCCC2)C(=O)C1c1ccccc1F (centres undefined)	24	-	.	-	-	-	-	-
CNC(=O)CSc1nnc(C(C)C)n1C	-	-	.	-	-	-	.	.
CCCNc1nc(N2CCCC2)nc(N2CCCC2)n1	30	-	.	-	-	-	-	-
Cc1cc(S(=O)(=O)N2CCN(c3c(C)cccc3C)CC2)ccc1F	21.0	-	-	-	-	-	-	-
CN(C)CCCN(C(=O)/C=C/c1cccs1)c1nc2ccc(F)cc2s1	-	-	.	-	-	-	.	.
Cc1cc(C)cc(OCC(=O)NCc2nc(-c3ccccc3)no2)c1	29.4	-	-	-	-	-	-	-
COc1cc2c(cc1OC)CN(c1nc(-c3cccnc3)nc3ccccc13)CC2	-	-	.	-	-	-	.	.
CCOC(=O)C[N+](C)(C)CCOC1CC2CCC1(C)C2(C)C (centres undefined)	24	-	.	-	-	-	-	-
Oc1ccccc1C1Nc2cccc3cccc(c23)N1	-	-	-	-	-	-	.	.
Cc1cccc(NC(=O)NNC(=O)c2cc3ccccc3cc2O)c1C	24	-	.	-	-	-	-	-
Oc1ccccc1CN1CCC(C(O)(c2ccccc2)c2ccccc2)CC1	-	-	-	-	-	-	.	.
OCc1cn(-c2ccc(Cl)cc2)nn1	-	-	.	-	-	-	.	.
CC(C)C(=O)Nc1cc(C(F)(F)F)ccc1N1CCOCC1	-	-	-	-	-	-	.	.
Cc1ccc(OCC(=O)Nc2sc3c(c2C#N)CC(C)(C)NC3(C)C)cc1	22.3	-	.	-	-	-	-	-
CC1(C)C2CCC1(C)C(OCC[N+](C)(C)CC(=O)OC1CCCCC1)C2 (centres undefined)	24	-	-	-	-	-	-	-
Cc1ccc(C)c(NS(=O)(=O)c2cc(C(=O)N3CCCC3)ccc2Cl)c1	-	-	.	-	-	-	.	.
SMILES	NPY Y1 blocker	NPY-Y1 PAM-ag	NPY Y2 blocker	S1P4 ag	S1P4 antag	NPY2 pot ag	NPY-Y1 ant conf	NPY-Y2 antag ct
CCCc1[nH]nc2c1C(c1ccsc1)C(C#N)=C(N)O2 (centres undefined)	40.0	-	.	-	-	-	37.5	22.3
COc1cc(/C=N/Nc2cccc(C)c2)ccc1OC(=O)c1ccco1	-	-	-	-	-	-	.	.
Cc1ccc(-n2cc(CNCCc3ncc(C)[nH]3)c(-c3ccc(F)cc3)n2)cc1	27	-	.	-	-	-	-	25
C[C@H](NC(=O)c1nc[nH]c1C(=O)NCCCCCNC(=O)OC(C)(C)C)C(=O)OCc1ccccc1	-	-	.	-	-	-	.	.
CCOC(=O)CS(=O)(=O)c1nc(-c2ccc(F)cc2)cc(C(F)(F)F)n1	-	-	-	-	-	-	.	.
CSCC[C@H](NC(=O)COc1ccc(Cl)cc1)c1nc2ccccc2[nH]1	-	-	-	-	-	-	.	.
COc1cccc2[nH]c3c(N4CCCCC4)ncnc3c12	-	-	-	-	-	-	.	.
COC(=O)/C(=C\Nc1ccc(Oc2ccc(F)cc2F)nc1)NC(=O)c1ccccc1	.	-	.	-	-	-	.	.
CCc1nn2cc(-c3ccccc3)nc2s1	27.7	-	-	-	-	-	-	-
Cc1ccc(-n2c(=O)c(C#N)cc3c(=O)n4ccccc4nc32)cc1	-	-	-	-	-	-	.	.
CCN1C(=O)c2ccc(C(=O)NCc3ccc4c(c3)OCO4)cc2C1=O	26	-	-	-	-	-	-	-
Cc1cc(NC(=S)Nc2cccc3ccccc23)n[nH]1	-	-	.	-	-	-	.	.
Cc1ccc(Nc2c(-c3ccccc3O)nc3ncccn23)cc1	.	-	.	-	-	-	.	.
O=C1CCC/C(=N/NC(=O)c2sc3ccccc3c2Cl)C1	.	-	.	-	-	-	.	.
COc1ccc(C2CC(c3ccc4ccccc4c3)=NN2C(=O)CNC2CCCCC2)cc1 (centres undefined)	30.1	-	.	-	-	-	36.7	33.5
CCCCN1Cc2cc(C(=O)c3cc(F)ccc3O)cnc2NC1=O	21.7	-	-	-	-	-	-	-
COc1ccc(-c2csc(NC(=O)c3cc(=O)c4ccccc4o3)n2)cc1OC	-	-	.	-	-	-	.	.
Cc1cccc(N(C(=O)c2nsc(Cl)c2Cl)C(C(=O)NC2CCCC2)c2ccc(O)cc2)c1 (centres undefined)	-	-	-	-	-	-	.	.
CC1=CC(C)(C)Nc2ccc(OC(=O)c3cccnc3)cc21	-	-	-	-	-	-	.	.
CCOC(=O)C1CCCN(Cc2c(C(=O)N3CCCCC3)nc3c(C)cccn23)C1 (centres undefined)	-	-	.	-	-	-	.	.
CN1CCN(S(=O)(=O)c2cccc(C(=O)N(c3ccccn3)C3CCCCC3)c2)CC1	-	-	-	-	-	-	.	.

High-throughput results: PubChem, The Scripps Research Institute Molecular Screening Center
